Experiments:
recombinant human HDAC 1 = recombinant human HDAC 1 (Homo sapiens, UniProt Q13547); assay: HDAC enzyme inhibition assay, HDAC1; assay type: biochemical; details: read-out: In vitro IC50, HD1, NI = no inhibition up to 10 mM tested
Method in brief: (§1)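 Recombinant human enzyme incubated at 37°C for 30 min in HDAC assay buffer with 5 μg BSA and fluorogenic substrate 3 (10 μM). Double-strength developer was then added for 20 min at room temperature, and fluorescence was read at ex 360/em 460 nm. The six-point concentration series was run in duplicate. Activity was taken as (F−Fb)/(Ft−Fb), with no-inhibitor as 100% and no-enzyme as 0%, and IC50 came from a sigmoidal nonlinear fit.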

[1] = biological target: T1, recombinant human HDAC 11 (Homo sapiens, UniProt Q96DB2); assay: HDAC enzyme inhibition assay, HDAC11; assay type: biochemical; details: read-out: In vitro IC50, HD11
T1 sequence (Q96DB2 1-347): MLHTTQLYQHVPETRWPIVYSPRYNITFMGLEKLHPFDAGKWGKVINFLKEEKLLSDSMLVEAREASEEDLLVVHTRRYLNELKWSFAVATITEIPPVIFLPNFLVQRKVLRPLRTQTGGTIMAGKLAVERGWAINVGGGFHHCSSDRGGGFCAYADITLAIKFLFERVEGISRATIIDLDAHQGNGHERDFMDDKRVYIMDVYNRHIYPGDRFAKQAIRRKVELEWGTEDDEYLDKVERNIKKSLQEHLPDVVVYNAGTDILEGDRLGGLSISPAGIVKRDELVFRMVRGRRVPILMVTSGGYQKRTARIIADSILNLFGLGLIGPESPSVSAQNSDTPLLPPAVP
Method in brief: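 Recombinant human enzyme incubated for 60 min at 37°C in HDAC assay buffer containing 5 μg BSA and substrate 3 at 10 μM. Developer (double strength) was added for 20 min at room temperature, and fluorescence was read at 360/460 nm. Six concentrations were tested in duplicate. Percent activity was normalised between no-inhibitor (100%) and no-enzyme (0%) wells, and IC50 came from sigmoidal nonlinear regression.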

recombinant human HDAC 2 = recombinant human HDAC 2 (Homo sapiens, UniProt Q92769); assay: HDAC enzyme inhibition assay, HDAC2; assay type: biochemical; details: read-out: In vitro IC50, HD2
Sequence of recombinant human HDAC 2 (Q92769 whole entry): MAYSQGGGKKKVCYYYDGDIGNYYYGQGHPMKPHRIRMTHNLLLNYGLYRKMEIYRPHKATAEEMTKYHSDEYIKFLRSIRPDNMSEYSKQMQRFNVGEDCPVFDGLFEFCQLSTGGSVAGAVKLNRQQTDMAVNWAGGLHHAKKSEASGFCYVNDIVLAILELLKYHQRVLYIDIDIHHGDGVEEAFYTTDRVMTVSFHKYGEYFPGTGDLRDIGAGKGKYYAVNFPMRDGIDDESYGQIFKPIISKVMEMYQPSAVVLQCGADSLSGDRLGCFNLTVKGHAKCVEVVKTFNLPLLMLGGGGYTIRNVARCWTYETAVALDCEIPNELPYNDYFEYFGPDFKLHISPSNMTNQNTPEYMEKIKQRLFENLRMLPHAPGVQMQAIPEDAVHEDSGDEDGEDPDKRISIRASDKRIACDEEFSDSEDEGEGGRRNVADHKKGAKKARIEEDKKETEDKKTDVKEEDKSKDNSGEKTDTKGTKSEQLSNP
Method in brief: as §1

contextual fear memory = assay: Contextual fear conditioning, 24 hr retention; assay type: in vivo, Long-Evans rats; details: 1.2 g/kg i.p. 1 hr prior to CFC training
recombinant human HDAC 3 = recombinant human HDAC 3 (Homo sapiens, UniProt O15379); assay: HDAC enzyme inhibition assay, HDAC3; assay type: biochemical; details: read-out: In vitro IC50, HD3
Sequence of recombinant human HDAC 3 (O15379 whole entry): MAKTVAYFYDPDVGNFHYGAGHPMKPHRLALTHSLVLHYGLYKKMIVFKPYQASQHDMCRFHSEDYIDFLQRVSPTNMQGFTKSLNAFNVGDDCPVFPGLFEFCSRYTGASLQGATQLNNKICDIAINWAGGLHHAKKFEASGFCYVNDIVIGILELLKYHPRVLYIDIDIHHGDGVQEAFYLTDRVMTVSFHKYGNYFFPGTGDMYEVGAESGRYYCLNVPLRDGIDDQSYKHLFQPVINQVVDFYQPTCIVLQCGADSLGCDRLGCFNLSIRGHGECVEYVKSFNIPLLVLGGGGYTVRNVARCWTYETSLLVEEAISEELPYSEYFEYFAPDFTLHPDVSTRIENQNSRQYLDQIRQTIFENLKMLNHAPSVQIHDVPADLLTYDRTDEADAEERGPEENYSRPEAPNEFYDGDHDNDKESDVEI
Sequence of recombinant human HDAC 3 (Q9Y618 395-489 partner limits assumed): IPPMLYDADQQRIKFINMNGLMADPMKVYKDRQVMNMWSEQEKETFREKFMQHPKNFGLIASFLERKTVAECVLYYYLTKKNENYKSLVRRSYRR
Method in brief: as §1

[2] = system: hippocampal histone H3 and H4 acetylation; assay: Brain/hippocampal histone acetylation after i.p. injection; assay type: in vivo, Long-Evans rats
[3] = biological target: T2, recombinant human HDAC 10 (Homo sapiens, UniProt Q969S8); assay: HDAC enzyme inhibition assay, HDAC10; assay type: biochemical; details: read-out: In vitro IC50, HD10
T2 sequence (Q969S8 1-669): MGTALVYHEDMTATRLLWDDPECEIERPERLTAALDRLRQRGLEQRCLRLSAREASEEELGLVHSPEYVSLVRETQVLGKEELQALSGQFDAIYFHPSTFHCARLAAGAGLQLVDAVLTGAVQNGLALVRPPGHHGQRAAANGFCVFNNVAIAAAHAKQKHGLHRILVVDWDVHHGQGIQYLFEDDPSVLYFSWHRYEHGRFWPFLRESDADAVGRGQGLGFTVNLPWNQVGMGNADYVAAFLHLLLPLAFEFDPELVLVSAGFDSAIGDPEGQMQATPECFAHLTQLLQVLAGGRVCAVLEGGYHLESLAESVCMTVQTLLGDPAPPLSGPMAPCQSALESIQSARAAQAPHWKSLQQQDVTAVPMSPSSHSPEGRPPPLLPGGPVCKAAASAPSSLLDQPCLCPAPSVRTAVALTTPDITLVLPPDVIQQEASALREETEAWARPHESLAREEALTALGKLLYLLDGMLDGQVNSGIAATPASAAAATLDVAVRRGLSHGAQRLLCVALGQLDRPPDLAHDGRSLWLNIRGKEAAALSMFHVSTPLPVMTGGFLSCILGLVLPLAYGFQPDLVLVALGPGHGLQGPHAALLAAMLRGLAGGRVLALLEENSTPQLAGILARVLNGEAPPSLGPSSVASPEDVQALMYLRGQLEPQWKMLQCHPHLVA
Method in brief: as §1

recombinant human HDAC 8 = biological target: T3, recombinant human HDAC 8 (Homo sapiens, UniProt Q9BY41); assay: HDAC enzyme inhibition assay, HDAC8; assay type: biochemical; details: read-out: In vitro IC50, HD8
T3 sequence (Q9BY41 1-377): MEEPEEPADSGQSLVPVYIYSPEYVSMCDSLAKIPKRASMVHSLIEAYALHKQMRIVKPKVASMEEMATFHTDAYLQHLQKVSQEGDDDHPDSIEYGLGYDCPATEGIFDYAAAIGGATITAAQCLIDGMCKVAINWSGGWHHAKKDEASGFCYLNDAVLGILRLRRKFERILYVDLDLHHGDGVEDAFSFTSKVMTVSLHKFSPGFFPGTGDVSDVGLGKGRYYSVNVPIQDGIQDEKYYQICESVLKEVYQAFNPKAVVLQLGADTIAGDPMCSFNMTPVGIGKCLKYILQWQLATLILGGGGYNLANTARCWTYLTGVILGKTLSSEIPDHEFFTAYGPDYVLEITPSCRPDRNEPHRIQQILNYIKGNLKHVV
Method in brief: as §1

Sequence of recombinant human HDAC 1 (Q13547 whole entry): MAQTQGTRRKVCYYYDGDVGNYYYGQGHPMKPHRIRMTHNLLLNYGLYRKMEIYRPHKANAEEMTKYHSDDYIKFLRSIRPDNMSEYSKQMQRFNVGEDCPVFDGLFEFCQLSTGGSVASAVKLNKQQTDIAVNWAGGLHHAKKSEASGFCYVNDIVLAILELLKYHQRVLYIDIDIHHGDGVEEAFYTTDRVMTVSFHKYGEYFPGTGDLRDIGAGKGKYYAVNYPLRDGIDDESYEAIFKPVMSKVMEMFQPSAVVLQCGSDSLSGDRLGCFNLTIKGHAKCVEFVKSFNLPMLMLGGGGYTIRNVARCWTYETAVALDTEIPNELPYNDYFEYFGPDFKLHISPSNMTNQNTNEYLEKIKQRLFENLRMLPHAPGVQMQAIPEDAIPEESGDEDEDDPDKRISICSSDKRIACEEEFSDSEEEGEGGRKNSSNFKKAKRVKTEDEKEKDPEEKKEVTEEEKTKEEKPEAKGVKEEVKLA

CCCC(=O)[O-].[Na+] [NaB, sodium butyrate]
IC50 (recombinant human HDAC 1): 330 µM
IC50 [1]: 565 µM
IC50 (recombinant human HDAC 2): 118 µM
mean freezing at 24 hr retention test (contextual fear memory): 12.73 s
retention of contextual fear memory at 24 hr (contextual fear memory): failed to enhance retention
IC50 (recombinant human HDAC 3): 126 µM
histone H3 and H4 acetylation in whole hippocampus, 30 min ([2]; 30 min after 1.2 g/kg i.p.): increasing at 30 min relative to vehicle
histone H3 and H4 acetylation in whole hippocampus, 60 min ([2]; 60 min after 1.2 g/kg i.p.): returning to baseline levels
IC50 [3]: 543 µM
IC50 (recombinant human HDAC 8): 611 µM

Source: article PMC4107104 (Hippocampus, 2014)
